Bioassay records deposited in PubChem BioAssay by several laboratories.
HMGR II inh: inhibitors of class II HMG-CoA reductase from Enterococcus faecalis; purified E. faecalis HMGR, NADPH absorbance 340 nm kinetic; inhibition, % at 10 µM; actives 0.41% (n = 190,000); AID 1066;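 active means inhibition above a set limit, the median over all tested compounds plus 3 SD, cut at about 9.5% in these data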;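 further: enzyme runs in reverse so mevalonate oxidation gives rising NADPH absorbance; 0% = complete reaction with DMSO and 100% = background rate lacking mevalonate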
Yeast growth inh: yeast BB579 growth reduction in restrictive medium | S. cerevisiae BB579 growth, OD615, 48 h | inhibition, % at 10 µM | actives 0.51% (n = 140,000) | AID 804;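 active means inhibition above a set limit, 3 SD over the mean compound inhibition, cut at about 44% in these data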
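System: Saccharomyces cerevisiae DeaD strain BB579, replicative lifespan model yeast | Buffer or medium: Restrictive glucose-based CSMM-D medium | Times: 4 h preincubation and 48 h exposure at 30 °C | Detection: OD615 turbidity measurement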
Arbovirus anti: arbovirus infection inhibition; arbovirus infection cell-based antiviral screen; inhibition, % at 10 µM; actives 0.37% (n = 200,000); AID 1251; in the data active means inhibition above about 30%
Yeast lifespan up: yeast lifespan extension; actives 0.68% (n = 130,000); S. cerevisiae growth with nicotinamide, OD615; deaD strain in restrictive glucose medium; AID 775; inhibition of the nicotinamide effect, % at 10 µM;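 active means inhibition above a set limit, placed 3 SD over the median of all compounds, cut at about 26% in these data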;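 further: 0% = nicotinamide-treated wells and 100% = cells grown without nicotinamide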
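Assay system: engineered S. cerevisiae DeaD replicative-lifespan strain, galactose-grown log-phase cells; Buffer or medium: CSMM-D glucose medium, restrictive; Probe or stimulus: nicotinamide 1.5 mM; Compound: single dose 10 µM compound, 0.25% DMSO; Schedule: 4 h preincubation then 48 h treatment at 30 °C; Technique: OD615 measurement.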
Rad51 HR inh: blocks human Rad51 in homologous recombination; actives 0.085% (n = 200,000); inhibition, % at 10 µM; hRad51 DNA strand exchange, fluorescence dequenching;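 active means inhibition above 40% at the single screening dose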;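 further: 0% = DMSO control wells and 100% = blanks with heterologous ssDNA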
Target sequence (Q06609 whole entry, looked up): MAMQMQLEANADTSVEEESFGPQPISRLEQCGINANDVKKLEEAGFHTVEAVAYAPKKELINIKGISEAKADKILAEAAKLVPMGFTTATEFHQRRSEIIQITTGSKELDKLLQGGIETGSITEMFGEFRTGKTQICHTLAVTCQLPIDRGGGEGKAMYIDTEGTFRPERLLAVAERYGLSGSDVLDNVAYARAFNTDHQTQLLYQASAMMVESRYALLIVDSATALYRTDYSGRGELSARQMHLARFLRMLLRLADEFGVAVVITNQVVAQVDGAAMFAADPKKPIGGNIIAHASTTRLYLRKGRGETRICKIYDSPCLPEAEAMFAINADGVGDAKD
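Assay system: Human Rad51 nucleoprotein filaments preassembled on unlabelled ssDNA | Reagent: Donor/quencher-labelled 47-bp dsDNA substrate | Doses: One concentration, 10 µM final | Times: 37 °C 15-min filament assembly, 30-min compound preincubation, 15-min exchange | Technique: Fluorescein emission 520 nm, excitation 485 nm | Benchmarks: Plate control and blank wells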
Measles CPE: protection of cells from measles virus. Measles virus-infected cells, CPE protection, absorbance. protection (pct of control), % at 4 µM. actives 1.5% (n = 140,000); in the data active means protection mostly above about 24%, no sharp cut-off; inactive means mostly below about 26%
Active calls of the source: *; nt = no result shown; + = active, no number. An excerpt weighted towards active compounds, which were near 2.4% of everything screened.

SMILES	HMGR II inh	Yeast growth inh	Arbovirus anti	Yeast lifespan up	Rad51 HR inh	Measles CPE
CCOc1ccc(OCC)c(NC(=O)CSc2nnc(-c3cccnc3)o2)c1	-1.5	-40.0	-3.1	-5.5	10.8	13.9
CCC(=NCCc1c(C)[nH]c2ccc(C)cc12)C1=C(O)CC(c2ccccc2)CC1=O (configuration not stated)	1.3	-12.3	-5.9	49.5*	-3.8	0.4
COC(=O)N1CCN(CCc2ccccc2)CC1	12.8*	nt	6.2	nt	6.2	nt
CCN(Cc1ccccc1)C(c1cc2ccc(C)cc2[nH]c1=O)c1nnnn1CCOC (configuration not stated)	-7.9	-13.3	1.9	-13.4	0.2	6.6
CCN1CCN(C(=O)C2(NC(=O)Nc3ccccc3Cl)CCCCC2)CC1	-4.5	-25.5	6.1	nt	-2.5	48.9*
O=C(CCN1CCOCC1)Nc1c(-c2ccccc2)c2cc(Br)ccc2[nH]c1=O	-5.3	-7.5	1.0	-21.8	-0.6	5.0
COc1ccc(OC)c(-c2c3cc(O)c(=O)cc-3oc3cc(O)c(O)cc23)c1	-1.9	62.7*	-24.8	-0.1	-150.4	10.9
CCn1c(SCC(=O)Nc2cc(C)on2)nc2sc3c(c2c1=O)CCCC3	-8.9	-7.6	-18.6	nt	nt	13.9
O=C(Cc1ccccc1)NNC(=S)Nc1ccc(Cl)cc1	-0.7	-5.1	-0.1	8.3	24.6	19.4*
COCCCNC(=O)CSC1=Nc2ccccc2C2=NC(c3ccccc3)C(=O)N12 (configuration not stated)	2.2	nt	3.6	nt	11.7	nt
C/C(=N\NS(=O)(=O)c1ccccc1)c1cccc(NC(=O)c2cccc(Cl)c2)c1	-8.6	3.4	47.3*	8.5	0.7	16.3
Cc1cc(Cl)ccc1N=c1ssnc1Cl	-4.4	63.1*	8.7	-12.7	-3.4	10.1
Cc1ccc(-c2cc(C(=O)NCCc3ccccn3)c3ccccc3n2)c(C)c1	1.0	-8.6	1.1	-4.2	-2.5	6.3
CC(=O)C(Cc1cccc(F)c1)(Cc1cccc(F)c1)C(C)=O	2.7	nt	6.4	nt	-2.4	nt
COc1ccc(C(NC(=O)CNC(C)=O)C(=O)Nc2ccc3c(c2)OCCO3)cc1 (configuration not stated)	0.3	-44.1	2.8	-4.9	-0.5	17.0
C[N+]1(CCCCCCC(=O)/C=N/O)CCCCCC1	-6.3	8.2	7.8	-8.9	-0.1	32.4*
Cc1cc(C)c2c(=O)[nH]c(SCC(=O)Nc3ccccc3)nc2n1	-6.3	-18.4	-2.9	-7.0	0.9	6.5
COc1ccc(S(=O)(=O)N2CCC(C(=O)NCC(c3cccs3)N(C)C)CC2)cc1 (configuration not stated)	-0.7	-49.6	-2.2	-6.4	-2.2	51.7*
C[n+]1cccc(CNC(=O)/C=N/O)c1	5.0	-54.2	3.4	-13.6	3.6	+
COc1ccc(CN2C(=O)c3ccccc3C(/C=N\OCc3ccc(C)cc3)C2=O)cc1 (configuration not stated)	4.5	-35.5	-11.4	-0.3	-4.8	25.9
C/C(Cn1nnc([N+](=O)[O-])n1)=N\NC(=O)c1ccccc1Cl	-6.5	12.0	-8.5	-5.3	10.0	49.8*
Cc1[nH][nH]c(=O)c1C(c1c(C)[nH][nH]c1=O)c1cn(Cc2ccccc2Cl)c2ccccc12	66.8*	-18.3	-3.7	-0.4	11.4	3.1
COC(=O)/C(=C1/Oc2ccc(C(C)(C)C)cc2S1)C(F)(F)F	2.5	-48.2	8.3	8.9	6.8	10.5
COC1=C(c2ccccc2)C(=O)c2ccccc2C1=O	-2.2	68.4*	-30.8	12.5	18.6	29.0
COC(=O)c1ccc(CSc2nc3c(cnn3-c3ccc(C)c(C)c3)c(=O)[nH]2)o1	-4.9	7.3	10.2	nt	-3.6	29.9*
SMILES	HMGR II inh	Yeast growth inh	Arbovirus anti	Yeast lifespan up	Rad51 HR inh	Measles CPE
CCCCCc1cc(O)c2c(C)cc(=O)oc2c1	-5.7	-41.4	7.0	-24.8	5.6	63.5*
COc1ccc(N2CCN(c3ccc(N4C(=O)CC(C)C4=O)cc3[N+](=O)[O-])CC2)cc1 (configuration not stated)	-4.7	nt	0.3	nt	3.6	nt
Oc1c(I)cc(Cl)c2cccnc12	-3.0	98.5*	-25.3	-9.1	nt	17.2
N#Cc1ccccc1Cn1cc(/C=C/[N+](=O)[O-])c2ccccc21	0.1	-2.2	-33.4	34.5*	22.5	1.1
CCCCNC(=O)CSc1nc(COc2ccccc2)nc2ccccc12	-2.5	nt	11.6	nt	-0.9	nt
O=C(CC(Nc1ccccc1)c1ccccc1)C1CC1 (configuration not stated)	nt	nt	nt	nt	7.7	nt
COc1ccc(C(C)(C)C)cc1NC(=O)C1C2C=CC(C2)C1C(=O)O (configuration not stated)	-5.6	-22.5	2.4	-6.7	-3.8	33.8*
N#Cc1ccc(-n2nccc2-c2cnc3n(c2=O)CCS3)cc1	-0.8	-15.8	8.6	-1.1	-8.1	40.5*
O=C1N(Cc2cccnc2)C[C@@H]2C[C@@H](c3cccc(OC4CCCC4)c3)N3CCC[C@@]123	-4.8	nt	-11.1	nt	2.1	nt
COc1cccc(CNc2ccc([N+](=O)[O-])c(NCC(=O)O)n2)c1	-4.8	nt	0.5	nt	-30.0	nt
Cc1[nH]n(-c2ccccc2)c(=O)c1N=Nc1nccs1	1.8	-38.6	-13.3	33.6*	-1.7	8.6
O=[N+]([O-])/C(C(Cl)=C(Cl)Cl)=C(/Sc1ccccc1)N1CCCCC1	nt	nt	nt	nt	26.4	nt
CCCCCCCCCCCCCCCC[n+]1cccc(C(=O)N(CC)CC)c1	-3.8	100.8*	-40.6	-13.7	13.7	7.6
Clc1ccc(Cc2nc(-c3cccnc3)no2)cc1	-5.7	-12.7	-17.4	-3.6	-8.4	25.8
CCOC(=O)c1nnn(-c2nonc2N)c1-c1ccccc1	0.9	-20.1	0.4	-0.9	-5.2	5.0
S=C(NCCN1CCOCC1)NC1CCCC1	-4.0	nt	3.9	nt	7.5	nt
Cc1ccc(S(=O)(=O)Nc2c(C)n(C)n(-c3ccccc3)c2=O)cc1C(=O)OCC(=O)N1CCCC(C)C1 (configuration not stated)	-5.2	nt	1.6	nt	3.1	nt
O=S(=O)(Nc1ccc(-c2nnc(SCc3ccc(Cl)cc3)o2)cc1)c1ccccc1	-0.7	-25.1	30.8*	1.5	-13.8	25.8
CCOC(=O)C(=NC(C)(C)C)NNc1cc(Cl)ccc1Cl	-1.4	-41.1	3.4	2.1	17.1	3.6
C=CCNC(=S)Nc1ccc(N(C)C)cc1	nt	nt	nt	nt	19.6	nt
O=[N+]([O-])c1ccccc1CNC(Cc1ccccc1)c1ccccc1 (configuration not stated)	-1.1	-59.1	-2.1	7.3	6.3	11.7
COc1ccc(C(C)=O)cc1COC(=O)c1cnc(Cl)c(Cl)c1	-2.1	nt	5.1	nt	nt	nt
CN1CCN(CC(=O)N2CCn3c4c(c5cc(C6CCCCC6)ccc53)CCCC42)CC1 (configuration not stated)	1.1	100.5*	-41.4	-22.7	-3.7	8.0
